According to ChEMBL document CHEMBL1148694, “Calcitriol derivatives with two different side-chains at C-20. Part 4: further chain modifications that alter VDR-dependent monocytic differentiation potency in human leukemia cells” (2007):
Active and inactive are the calls of the source. The rule behind the calls is not given here.

What was measured:
[1] = Induction of differentiation in human HL60-G cells assessed as CD14 expression; type: functional
Outline: (§1)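 HL60-G33 cells in RPMI 1640 with 10% bovine calf serum at 37 °C, 5% CO2, given compounds in fresh medium (ethanol vehicle); 1,25D at 0.1, 1 and 10 nM. 1×10^6 cells washed twice in PBS, stained on ice for 45 min with MO1-FITC (CD11b) and MY4-RD1 (CD14), then washed. Flow cytometry with acquisition set on isotype controls.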

[2] = Induction of differentiation in human HL60-G cells assessed as CD11b expression; type: functional; outline: as §1
HL60-40AF = assay: Induction of differentiation in 1-alpha,25-dihydroxyvitamin D3 resistant human HL60-40AF cells; type: functional, cell-based
Outline: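 Differentiation-resistant HL60-40AF subclone adapted to grow in 1,25D, cultured in RPMI 1640 with 10% bovine calf serum. Compounds given in fresh medium with ethanol vehicle; 1,25D at 10 and 100 nM. 1×10^6 cells washed in PBS, stained on ice for 45 min with MY4-RD1 (CD14) and MO1-FITC (CD11b). Read by flow cytometry, gated on isotype controls.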

[3] = (§2) Induction of CYP24 mRNA expression in human HL60-G cells at 1 nM after 12 hrs relative to 1-alpha,25-dihydroxyvitamin D3; type: functional
Outline: (§3)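 HL60-G33 cells exposed to 1 nM compound for 12 h. Total RNA from 5×10^6 cells was DNase-treated, and 1 μg was reverse transcribed with MuLV RT and oligo-d(T). CYP24 transcript measured by SYBR green real-time PCR on a LightCycler with ARP0 as internal control. Values normalized to 1,25D treatment.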

[4] = Induction of differentiation in human HL60-G cells assessed as CD14 expression relative to 1-alpha,25-dihydroxyvitamin D3; type: functional; outline: as §1
[5] = Induction of differentiation in human HL60-G cells assessed as CD11b expression relative to 1-alpha,25-dihydroxyvitamin D3; type: functional; outline: as §1
[6] = Cell cycle arrest in HL60-G cells assessed as accumulation at G1 phase after 48 to 72 hrs; type: functional, cell-based; details: Homo sapiens
Outline: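 HL60-G33 cells in RPMI 1640 with 10% bovine calf serum, 37 °C, 5% CO2, given compounds in fresh medium (ethanol vehicle) for 48 and 72 h over increasing concentrations. 1×10^6 cells fixed in 75% ethanol at -20 °C overnight, treated with RNase A 100 U/mL at 37 °C for 1 h, stained with propidium iodide 10 μg/mL. Flow cytometry; G1/S ratio.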

HL60-G = assay: as §2; type: functional; outline: as §3

SMILES | ED20 [1] [nM] | ED20 [2] [nM] | Activity (HL60-40AF) | Fold change [3] | Activity [4] | Activity [5] | Activity [6] | Activity (HL60-G)
C=C1/C(=C\C=C2/CCC[C@@]3(C)C2CC[C@@H]3[C@H](C)CCCC(C)(C)O)C[C@@H](O)C[C@H]1O (stereo partly specified) | 0.57 | 1.2 | – | – | – | – | – | –
CC(C)(O)CC[C@@H]1C[C@@]1(CC#CC(O)(C(F)(F)F)C(F)(F)F)[C@H]1CCC2/C(=C/C=C3C[C@@H](O)C[C@H](O)C3)CCC[C@@]21C (stereo partly specified) | 0.46 | 1.17 | Active | 2.5 | 1.24 | 1.03 | – | –
C=C1/C(=C\C=C2/CCC[C@@]3(C)C2CC[C@@H]3[C@]2(CCCC(C)(C)O)C[C@H]2CCC(C)(C)O)C[C@@H](O)C[C@H]1F (stereo partly specified) | >500 | – | – | – | <0.001 | <0.002 | – | –
C=C1/C(=C\C=C2/CCC[C@@]3(C)C2CC[C@@H]3[C@]2(CC#CC(O)(C(F)(F)F)C(F)(F)F)C[C@H]2CCC(C)(C)O)C[C@@H](O)C[C@@H]1O (stereo partly specified) | 0.24 | 0.52 | Active | 30 | 2.38 | 2.31 | Active | –
CC(C)(O)CCC[C@@]1([C@H]2CCC3/C(=C/C=C4C[C@@H](O)C[C@H](O)C4)CCC[C@@]32C)C[C@H]1CCC(C)(C)O (stereo partly specified) | 66.03 | 98.75 | – | – | 0.009 | 0.01 | – | –
C=C1/C(=C\C=C2/CCC[C@@]3(C)C2CC[C@@H]3[C@]2(CCCC(C)(C)O)C[C@H]2CCC(C)(C)O)C[C@@H](O)C[C@@H]1O (stereo partly specified) | 9.97 | 19.75 | – | – | – | 0.06 | – | inactive
